Active and inactive are the calls of the source. The calls are words filed in the database; no cut-off is given here.

The source of these data is ChEMBL document CHEMBL2057172, “Investigation of 7-benzylidenenaltrexone derivatives as resistance reverser for chloroquine-resistant Plasmodium chabaudi” (Bioorg Med Chem Lett, 2012).

For assay [1], the target named is T1, Glutathione reductase, putative (Plasmodium chabaudi) (UniProt A0A077YEX9). Description: Inhibition of Plasmodium chabaudi glutathione reductase assessed as residual reduced glutathione level after 30 mins in absence of glutathione S-transferase. The procedure, abridged: (§1)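 Compounds were incubated with GSH, with or without GST, at 37 °C for 30 min. The residual GSH ratio was obtained from the absorbance of the medium.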
T1 sequence (A0A077YEX9 as listed by the source): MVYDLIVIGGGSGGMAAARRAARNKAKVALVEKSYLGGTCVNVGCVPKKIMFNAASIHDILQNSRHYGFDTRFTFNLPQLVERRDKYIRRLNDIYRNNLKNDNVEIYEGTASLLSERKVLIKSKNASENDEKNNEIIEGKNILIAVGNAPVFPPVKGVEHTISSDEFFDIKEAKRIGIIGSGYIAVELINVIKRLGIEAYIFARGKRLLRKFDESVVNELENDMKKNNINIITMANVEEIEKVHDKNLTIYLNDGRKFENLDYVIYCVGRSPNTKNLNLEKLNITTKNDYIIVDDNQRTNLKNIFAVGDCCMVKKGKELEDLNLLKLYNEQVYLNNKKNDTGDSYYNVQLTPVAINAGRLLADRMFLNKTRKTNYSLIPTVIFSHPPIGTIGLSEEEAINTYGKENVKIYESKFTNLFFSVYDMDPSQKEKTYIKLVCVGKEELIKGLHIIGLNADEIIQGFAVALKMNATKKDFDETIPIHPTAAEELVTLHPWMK

The target of assay [2] is T1, Glutathione reductase, putative (Plasmodium chabaudi). Kind of assay: Inhibition of Plasmodium chabaudi glutathione reductase assessed as residual reduced glutathione level after 30 mins in presence of glutathione S-transferase. In outline: as §1
The test system of the next assay is Plasmodium chabaudi. Description: Antimalarial activity against chloroquine-resistant Plasmodium chabaudi infected in mouse assessed as reversal of chloroquine-resistance at 10 mg/kg, po administered 4 days after post infection. In kind it is functional, organism-based. Also on record: dose 10 mg/kg. In outline:
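Mice infected with CQ-resistant P. chabaudi. Test compounds were given perorally at 10 mg/kg, alongside CQ at 3 mg/kg given intraperitoneally. Resistance reversal was read at day 4 after infection. Groups were compared by one-way ANOVA followed by Dunnett's test.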

As for `O=C1[C@@H](Cc2ccccc2)C[C@@]2(O)[C@H]3Cc4ccc(O)c5c4[C@@]2(CCN3CC2CC2)[C@H]1O5`, the inhibition result in assay [1] and in assay [2] was “inactive” each time. `COc1ccc(/C=C2\C[C@@]3(O)[C@H]4Cc5ccc(O)c6c5[C@@]3(CCN4CC3CC3)[C@@H](O6)C2=O)cc1`: the result with Plasmodium chabaudi was Active. Consider `O=C1/C(=C/c2ccccc2)C[C@@]2(O)[C@H]3Cc4ccc(O)c5c4[C@@]2(CCN3CC2CC2)[C@H]1O5`, for which the outcome in the assay with Plasmodium chabaudi was Active.

`O=C1/C(=C/c2ccc(F)cc2)C[C@@]2(O)[C@H]3Cc4ccc(O)c5c4[C@@]2(CCN3CC2CC2)[C@H]1O5`: the outcome with Plasmodium chabaudi was Active.
